≈ marks a conversion by molar mass, not a printed value.
How the values were obtained:
Format in all cases: functional
MCF7 [1] = assay: Growth inhibition of human MCF7 cells at 10 uM after 24 hrs by SRB assay; details: MCF7, 24 h, read-out: GI
In short: (§1)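 Human breast cancer MCF-7 cells were exposed to each compound at four doses (1 × 10^-7, 10^-6, 10^-5 and 10^-4 M) and growth was read by sulforhodamine B assay. Values are % control growth, with negative numbers meaning cell kill. GI50 is the concentration giving 50% inhibition of cell growth. Positive controls were included, and each experiment was done three times.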

MCF7 [2] = assay: Growth inhibition of human MCF7 cells at 100 uM after 24 hrs by SRB assay; details: MCF7, 24 h, read-out: GI; in short: as §1
[3] = test system: Mycobacterium tuberculosis; assay: Antitubercular activity against Mycobacterium tuberculosis H37Rv after 5 days by microplate Alamar blue assay; details: 120 h
In short: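 MIC read by resazurin (Alamar Blue) microplate assay after 5 days of incubation at 37 °C. Run in duplicate each time, repeated twice, and MIC confirmed in a BacT/ALERT MP mycobacterial detection system.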

MCF7 [4] = assay: Growth inhibition of human MCF7 cells at 0.1 uM after 24 hrs by SRB assay; details: MCF7, 24 h, read-out: GI; in short: as §1
MCF7 [5] = assay: Growth inhibition of human MCF7 cells after 24 hrs by SRB assay; details: MCF7, 24 h; in short: as §1
MCF7 [6] = assay: Growth inhibition of human MCF7 cells at 1 uM after 24 hrs by SRB assay; details: MCF7, 24 h, read-out: GI; in short: as §1

Compound | inhibition of growth at 10 µM (MCF7 [1]) [%] | inhibition of growth at 100 µM (MCF7 [2]) [%] | MIC [3] [µg/mL] | inhibition of growth at 0.1 µM (MCF7 [4]) [%] | GI50 (MCF7 [5]) [µM] | inhibition of growth at 1 µM (MCF7 [6]) [%]
CCOC(=O)C1=C(C)NC(=S)NC1c1cn(-c2ccccc2)nc1-c1ccc(Cl)cc1 (stereo unspecified) | 70.6 | 99.2 | 0.125 (≈ 0.276 µM) | 4.1 | 33.2 | 12
CC1=C(C(=O)Nc2ccc([N+](=O)[O-])cc2)C(c2cn(-c3ccccc3)nc2-c2ccccc2)NC(=S)N1 (stereo unspecified) | 48.4 | 99.3 | 32 (≈ 62.7 µM) |  | 41.4 | 
CC1=C(C(=O)Nc2ccc(C)cc2)C(c2cn(-c3ccccc3)nc2-c2ccc(Cl)cc2)NC(=O)N1 (stereo unspecified) | 13.6 | 70.4 | 32 (≈ 64.3 µM) |  | 69.7 | 
CC1=C(C(=O)Nc2ccc(Cl)cc2)C(c2cn(-c3ccccc3)nc2-c2ccc(Cl)cc2)NC(=O)N1 (stereo unspecified) | < 10 | 88.7 | 32 (≈ 61.7 µM) |  | 56.9 | 
CC1=C(C(=O)Nc2ccccc2)C(c2cn(-c3ccccc3)nc2-c2ccccc2)NC(=O)N1 (stereo unspecified) | < 10 | 63.2 | 32 (≈ 71.2 µM) |  | 80.6 | 
CC1=C(C(=O)Nc2ccccc2)C(c2cn(-c3ccccc3)nc2-c2ccc(Cl)cc2)NC(=O)N1 (stereo unspecified) | 19.6 | 71.7 | 2 (≈ 4.13 µM) |  | 65.5 | 
CC1=C(C(=O)Nc2ccccc2Cl)C(c2cn(-c3ccccc3)nc2-c2ccccc2)NC(=O)N1 (stereo unspecified) | 13.9 | 72.2 | 32 (≈ 66.1 µM) |  | 66.6 | 
CC1=C(C(=O)Nc2ccc([N+](=O)[O-])cc2)C(c2cn(-c3ccccc3)nc2-c2ccccc2)NC(=O)N1 (stereo unspecified) | 27.3 | -17.7 | 16 (≈ 32.4 µM) |  | 35.5 | 
CCOC(=O)C1=C(C)NC(=O)NC1c1cn(-c2ccccc2)nc1-c1ccccc1 (stereo unspecified) | < 10 | 86 | 16 (≈ 39.8 µM) |  | 60.8 | 
CCOC(=O)C1=C(C)NC(=O)NC1c1cn(-c2ccccc2)nc1-c1ccc(Cl)cc1 (stereo unspecified) | 17.1 | 70.3 | 0.25 (≈ 0.572 µM) |  | 68.8 | 
CC1=C(C(=O)Nc2ccc(Cl)cc2)C(c2cn(-c3ccccc3)nc2-c2ccccc2)NC(=S)N1 (stereo unspecified) | 48.6 | -12.8 | 8 (≈ 16 µM) |  | 34.7 | 
CC1=C(C(=O)Nc2ccccc2)C(c2cn(-c3ccccc3)nc2-c2ccccc2)NC(=S)N1 (stereo unspecified) | < 10 | 57.4 | 32 (≈ 68.7 µM) |  | 88.2 | 
CC1=C(C(=O)Nc2ccccc2Cl)C(c2cn(-c3ccccc3)nc2-c2ccccc2)NC(=S)N1 (stereo unspecified) | 16.5 | 68.5 | 16 (≈ 32 µM) |  | 68.8 | 
COc1ccc(NC(=O)C2=C(C)NC(=S)NC2c2cn(-c3ccccc3)nc2-c2ccccc2)cc1 (stereo unspecified) | < 10 | 63.9 | 8 (≈ 16.1 µM) |  | 77.3 | 
COc1ccc(NC(=O)C2=C(C)NC(=S)NC2c2cn(-c3ccccc3)nc2-c2ccc(Cl)cc2)cc1 (stereo unspecified) | < 10 | 72 | 16 (≈ 30.2 µM) |  | 70 | 
COc1ccc(NC(=O)C2=C(C)NC(=O)NC2c2cn(-c3ccccc3)nc2-c2ccc(Cl)cc2)cc1 (stereo unspecified) | < 10 | 72.1 | 1 (≈ 1.95 µM) |  | 69.7 | 
CCOC(=O)C1=C(C)NC(=S)NC1c1cn(-c2ccccc2)nc1-c1ccccc1 (stereo unspecified) | 30.4 | -12 | 32 (≈ 76.5 µM) |  | 42 | 
CC1=C(C(=O)Nc2ccc(C)cc2)C(c2cn(-c3ccccc3)nc2-c2ccccc2)NC(=S)N1 (stereo unspecified) | 19.7 | 84.3 | 16 (≈ 33.4 µM) |  | 56.1 | 
CC1=C(C(=O)Nc2ccc(C)cc2)C(c2cn(-c3ccccc3)nc2-c2ccc(Cl)cc2)NC(=S)N1 (stereo unspecified) | 63.7 | 84.9 | 2 (≈ 3.89 µM) |  | 43.5 | 
CC1=C(C(=O)Nc2ccc(C)cc2)C(c2cn(-c3ccccc3)nc2-c2ccccc2)NC(=O)N1 (stereo unspecified) | 11.9 | 68.6 | 32 (≈ 69 µM) |  | 71.7 | 
CC1=C(C(=O)Nc2ccccc2)C(c2cn(-c3ccccc3)nc2-c2ccc(Cl)cc2)NC(=S)N1 (stereo unspecified) | 24.2 | 74.7 | 32 (≈ 64 µM) |  | 61.5 | 

Reference: ChEMBL document CHEMBL2016524, “Synthesis and in vitro anticancer and antitubercular activity of diarylpyrazole ligated dihydropyrimidines possessing lipophilic carbamoyl group” (2012)
